Assay results published in ChEMBL document CHEMBL2440064, “Synthesis and biological evaluation of 2-amino-5-aryl-3-benzylthiopyridine scaffold based potent c-Met inhibitors” (Bioorg Med Chem, 2013).
The source made the active and inactive calls. No cut-off for these calls is given here.

Assays:
[1] = biological target: T1, Hepatocyte growth factor receptor (Homo sapiens, UniProt P08581); assay: Inhibition of c-Met (unknown origin) using poly (Glu, Tyr) 4:1 as substrate after 60 mins by ELISA
[2] = biological target: T1, Hepatocyte growth factor receptor; assay: Inhibition of c-Met in human EBC1 cells assessed as inhibition of p44/42 phosphorylation at 0.16 to 20 uM after 2 hrs by Western blotting analysis; format: cell-based
Outline: (§1)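 Cells grown to exponential phase, treated with compound 2 h at 37°C, lysed in 1× SDS sample buffer, resolved on 10% SDS-PAGE and transferred to nitrocellulose for immunoblotting.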

[3] = biological target: T1, Hepatocyte growth factor receptor; assay: Competitive inhibition of c-Met (unknown origin) at 1.3 to 160 uM by Lineweaver-Burk plot analysis in presence of ATP
Outline: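 ATP-competition version of the poly(Glu,Tyr)4:1 ELISA kinase assay (60 min, 37°C, PY99 antibody detection, A490) run at various ATP concentrations; Lineweaver-Burk plot constructed.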

[4] = biological target: T2, TPR/MET fusion protein (Mus musculus) (UniProt P16056+F6ZDS4); assay: Inhibition of TPR/Met in mouse NIH3T3 cells assessed as inhibition of p44/42 phosphorylation at 0.08 to 10 uM after 2 hrs by Western blotting analysis; format: cell-based; outline: as §1
[5] = biological target: Platelet-derived growth factor receptor beta (Homo sapiens, UniProt P09619); assay: Inhibition of PDGFRbeta (unknown origin) using poly (Glu, Tyr) 4:1 as substrate after 60 mins by ELISA
Outline: (§2)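 ELISA on wells precoated with 20 µg/mL poly(Glu,Tyr)4:1. Purified kinase with 10 µmol/L ATP in 50 mM HEPES pH 7.4, 50 mM MgCl₂, 0.5 mM MnCl₂, 0.2 mM Na₃VO₄, 1 mM DTT; 1% DMSO vehicle. 60 min at 37°C. Phosphotyrosine detected with PY99 antibody, then HRP anti-mouse IgG and o-phenylenediamine/H₂O₂, A490. Inhibition = [1−(A490/A490 control)]×100%; IC50 from curves.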

NIH3T3 = assay: Antitumor activity against mouse NIH/3T3 cells expressing TPR/Met allografted in mouse assessed as tumor growth inhibition at 100 mg/kg, po qd administered for 2 weeks measured twice per week relative to vehicle-treated control; format: functional; details: NIH3T3, 336 h, read-out: TGI
Outline: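 Tumor fragments (1 mm³) implanted s.c. in right flank of nude mice by trocar. Randomized at 100–150 mm³ tumor volume. Dosed orally 7 days/week for 2 weeks; vehicle controls. Calipers twice weekly; TV = length×width²/2. Inhibition = 100%×{1−[(T day14−T day0)/(C day14−C day0)]}. n = 6/group, Student's t-test.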

[6] = Oral bioavailability in rat at 10 mg/kg; format: ADME, organism-based; details: in vivo
Outline: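 Rats given a single iv dose (2 mg/kg) or a single po dose (10 mg/kg).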

HCT-116 = assay: Antiproliferative activity against human HCT116 cells after 72 hrs; details: HCT-116, 72 h
[7] = biological target: ALK tyrosine kinase receptor (Homo sapiens, UniProt Q9UM73); assay: Inhibition of ALK (unknown origin) using poly (Glu, Tyr) 4:1 as substrate after 60 mins by ELISA; outline: as §2
[8] = biological target: Epidermal growth factor receptor (Homo sapiens, UniProt P00533); details: HCC827, at 0.5 µM
[9] = biological target: Tyrosine-protein kinase receptor UFO (Homo sapiens, UniProt P30530); assay: Inhibition of AXL (unknown origin) using poly (Glu, Tyr) 4:1 as substrate after 60 mins by ELISA; outline: as §2
[10] = biological target: Vascular endothelial growth factor receptor 2 (Homo sapiens, UniProt P35968); assay: Inhibition of KDR (unknown origin) using poly (Glu, Tyr) 4:1 as substrate after 60 mins by ELISA; outline: as §2
[11] = biological target: Macrophage-stimulating protein receptor (Homo sapiens, UniProt Q04912); assay: Inhibition of RON (unknown origin) using poly (Glu, Tyr) 4:1 as substrate after 60 mins by ELISA; outline: as §2
[12] = biological target: T1, Hepatocyte growth factor receptor; assay: Inhibition of c-Met in gefitinib-resistant human HCC827 cells assessed as inhibition of p44/42 phosphorylation at 0.5 uM after 2 hrs by Western blotting analysis; format: cell-based; outline: as §1
NCI-H661 = assay: Antiproliferative activity against human NCI-H661 cells after 72 hrs; details: NCI-H661, 72 h
BaF3 = assay: Induction of cell cycle arrest in mouse BAF3 cells expressing TPR/Met fusion protein assessed as accumulation at G1 phase at 1 uM after 24 hrs by propidium iodide staining-based FACS analysis (reference value: 26.6%); format: functional
SK-MEL-28 = assay: Antiproliferative activity against human SK-MEL-28 cells after 72 hrs; details: SK-MEL-28, 72 h
[13] = biological target: T1, Hepatocyte growth factor receptor; assay: Inhibition of c-Met in gefitinib-resistant human HCC827 cells assessed as inhibition of AKT phosphorylation at 0.5 uM after 2 hrs by Western blotting analysis in presence of gefitinib; format: cell-based; outline: as §1
[14] = biological target: T1, Hepatocyte growth factor receptor; assay: Inhibition of c-Met phosphorylation in human EBC1 cells after 2 hrs by Western blotting analysis; format: cell-based
Outline: (§3)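 Cells grown under regular conditions to exponential phase, exposed to compound at indicated concentrations for 2 h at 37°C, lysed in 1× SDS sample buffer. Lysates resolved on 10% SDS-PAGE and transferred to nitrocellulose for immunoblotting.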

SNU-5 = assay: Antiproliferative activity against human SNU5 cells after 72 hrs; details: SNU-5, 72 h
[15] = biological target: T1, Hepatocyte growth factor receptor; assay: Inhibition of c-Met phosphorylation in human SNU5 cells after 2 hrs by Western blotting analysis; format: cell-based; details: SNU-5; outline: as §3
[16] = biological target: Hepatocyte growth factor receptor (Canis lupus familiaris) (UniProt Q75ZY9); assay: Inhibition of c-Met in MDCK cells assessed as HGF-induced cell scattering after 24 hrs by microscopic analysis; format: cell-based
Outline: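 MDCK cells plated at 1,500/well in 96-well plates and allowed to form clusters over 24 h. Then 24 h with compound plus 50 ng/mL recombinant human HGF in FBS-free medium. Fixed in 4% paraformaldehyde 15 min at room temperature, stained with 0.2% crystal violet and imaged by microscopy.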

[17] = Half life in rat at 2 mg/kg, iv and 10 mg/kg, po; format: ADME, organism-based; details: in vivo
Outline: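 Rat pharmacokinetics after a single intravenous dose (2 mg/kg) and a single oral dose (10 mg/kg).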

MKN-45 = assay: Induction of cell cycle arrest in human MKN45 cells assessed as accumulation at G1 phase at 1 uM after 24 hrs by propidium iodide staining-based FACS analysis (reference value: 39.1%); format: functional
Mus musculus = assay: Toxicity in mouse allografted with mouse NIH/3T3 cells assessed as decrease in body weight at 100 mg/kg, po qd administered for 2 weeks measured twice per week; format: organism-based, NIH3T3; design: dose 100 mg/kg, route oral; details: in vivo, 336 h
Outline: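 Tumor fragments of 1 mm³ implanted s.c. in the right flank of nude mice with a trocar. Mice randomized once tumors reached 100–150 mm³. Oral dosing 7 days/week for 2 weeks; vehicle-only controls. Tumors measured twice weekly by microcaliper; body weight monitored.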

[18] = biological target: T1, Hepatocyte growth factor receptor; assay: Inhibition of c-Met in human HCC827/GR5 cells assessed as potentiation of gefitinib-induced cell growth inhibition at 0.5 uM after 72 hrs; format: cell-based
[19] = biological target: T2, TPR/MET fusion protein (Mus musculus); assay: Inhibition of TPR/Met phosphorylation in mouse NIH3T3 cells after 2 hrs by Western blotting analysis; format: cell-based; outline: as §1

T1 sequence (P08581 whole entry): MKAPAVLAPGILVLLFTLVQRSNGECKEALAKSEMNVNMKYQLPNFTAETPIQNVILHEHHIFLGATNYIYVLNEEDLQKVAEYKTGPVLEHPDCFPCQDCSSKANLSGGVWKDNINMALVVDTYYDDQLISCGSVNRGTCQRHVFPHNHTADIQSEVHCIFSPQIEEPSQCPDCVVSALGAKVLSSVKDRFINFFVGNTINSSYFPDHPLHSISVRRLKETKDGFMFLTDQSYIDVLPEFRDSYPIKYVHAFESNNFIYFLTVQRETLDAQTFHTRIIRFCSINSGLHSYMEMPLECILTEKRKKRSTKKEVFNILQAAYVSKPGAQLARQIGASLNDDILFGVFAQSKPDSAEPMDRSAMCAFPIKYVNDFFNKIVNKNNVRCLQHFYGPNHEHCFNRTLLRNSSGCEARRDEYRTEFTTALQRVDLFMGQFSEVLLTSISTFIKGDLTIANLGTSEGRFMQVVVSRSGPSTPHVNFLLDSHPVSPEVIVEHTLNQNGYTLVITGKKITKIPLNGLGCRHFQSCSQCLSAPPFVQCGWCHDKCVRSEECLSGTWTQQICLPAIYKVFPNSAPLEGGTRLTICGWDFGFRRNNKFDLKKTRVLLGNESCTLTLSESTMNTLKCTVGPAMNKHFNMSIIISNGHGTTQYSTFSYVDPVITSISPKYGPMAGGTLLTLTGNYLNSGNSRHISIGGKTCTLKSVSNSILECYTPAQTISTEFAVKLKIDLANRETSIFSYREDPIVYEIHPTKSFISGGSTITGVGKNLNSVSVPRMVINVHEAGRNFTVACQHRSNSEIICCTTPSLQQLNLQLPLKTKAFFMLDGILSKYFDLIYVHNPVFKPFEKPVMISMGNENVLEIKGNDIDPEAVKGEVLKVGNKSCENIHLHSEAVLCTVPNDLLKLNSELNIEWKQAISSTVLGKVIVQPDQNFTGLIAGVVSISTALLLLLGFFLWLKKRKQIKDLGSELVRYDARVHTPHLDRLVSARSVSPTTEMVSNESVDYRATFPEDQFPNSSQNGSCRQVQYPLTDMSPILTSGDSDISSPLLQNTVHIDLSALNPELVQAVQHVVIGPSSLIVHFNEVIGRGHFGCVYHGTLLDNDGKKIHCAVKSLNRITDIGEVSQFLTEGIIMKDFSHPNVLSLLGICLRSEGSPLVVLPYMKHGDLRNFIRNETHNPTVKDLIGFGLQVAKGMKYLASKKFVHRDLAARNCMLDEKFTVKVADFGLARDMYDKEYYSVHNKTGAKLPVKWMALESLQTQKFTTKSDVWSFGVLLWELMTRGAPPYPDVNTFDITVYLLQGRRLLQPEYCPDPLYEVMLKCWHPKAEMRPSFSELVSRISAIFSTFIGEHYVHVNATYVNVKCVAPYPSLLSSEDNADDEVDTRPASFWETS
T2 sequence (F6ZDS4 whole entry partner, the tested form may be a part): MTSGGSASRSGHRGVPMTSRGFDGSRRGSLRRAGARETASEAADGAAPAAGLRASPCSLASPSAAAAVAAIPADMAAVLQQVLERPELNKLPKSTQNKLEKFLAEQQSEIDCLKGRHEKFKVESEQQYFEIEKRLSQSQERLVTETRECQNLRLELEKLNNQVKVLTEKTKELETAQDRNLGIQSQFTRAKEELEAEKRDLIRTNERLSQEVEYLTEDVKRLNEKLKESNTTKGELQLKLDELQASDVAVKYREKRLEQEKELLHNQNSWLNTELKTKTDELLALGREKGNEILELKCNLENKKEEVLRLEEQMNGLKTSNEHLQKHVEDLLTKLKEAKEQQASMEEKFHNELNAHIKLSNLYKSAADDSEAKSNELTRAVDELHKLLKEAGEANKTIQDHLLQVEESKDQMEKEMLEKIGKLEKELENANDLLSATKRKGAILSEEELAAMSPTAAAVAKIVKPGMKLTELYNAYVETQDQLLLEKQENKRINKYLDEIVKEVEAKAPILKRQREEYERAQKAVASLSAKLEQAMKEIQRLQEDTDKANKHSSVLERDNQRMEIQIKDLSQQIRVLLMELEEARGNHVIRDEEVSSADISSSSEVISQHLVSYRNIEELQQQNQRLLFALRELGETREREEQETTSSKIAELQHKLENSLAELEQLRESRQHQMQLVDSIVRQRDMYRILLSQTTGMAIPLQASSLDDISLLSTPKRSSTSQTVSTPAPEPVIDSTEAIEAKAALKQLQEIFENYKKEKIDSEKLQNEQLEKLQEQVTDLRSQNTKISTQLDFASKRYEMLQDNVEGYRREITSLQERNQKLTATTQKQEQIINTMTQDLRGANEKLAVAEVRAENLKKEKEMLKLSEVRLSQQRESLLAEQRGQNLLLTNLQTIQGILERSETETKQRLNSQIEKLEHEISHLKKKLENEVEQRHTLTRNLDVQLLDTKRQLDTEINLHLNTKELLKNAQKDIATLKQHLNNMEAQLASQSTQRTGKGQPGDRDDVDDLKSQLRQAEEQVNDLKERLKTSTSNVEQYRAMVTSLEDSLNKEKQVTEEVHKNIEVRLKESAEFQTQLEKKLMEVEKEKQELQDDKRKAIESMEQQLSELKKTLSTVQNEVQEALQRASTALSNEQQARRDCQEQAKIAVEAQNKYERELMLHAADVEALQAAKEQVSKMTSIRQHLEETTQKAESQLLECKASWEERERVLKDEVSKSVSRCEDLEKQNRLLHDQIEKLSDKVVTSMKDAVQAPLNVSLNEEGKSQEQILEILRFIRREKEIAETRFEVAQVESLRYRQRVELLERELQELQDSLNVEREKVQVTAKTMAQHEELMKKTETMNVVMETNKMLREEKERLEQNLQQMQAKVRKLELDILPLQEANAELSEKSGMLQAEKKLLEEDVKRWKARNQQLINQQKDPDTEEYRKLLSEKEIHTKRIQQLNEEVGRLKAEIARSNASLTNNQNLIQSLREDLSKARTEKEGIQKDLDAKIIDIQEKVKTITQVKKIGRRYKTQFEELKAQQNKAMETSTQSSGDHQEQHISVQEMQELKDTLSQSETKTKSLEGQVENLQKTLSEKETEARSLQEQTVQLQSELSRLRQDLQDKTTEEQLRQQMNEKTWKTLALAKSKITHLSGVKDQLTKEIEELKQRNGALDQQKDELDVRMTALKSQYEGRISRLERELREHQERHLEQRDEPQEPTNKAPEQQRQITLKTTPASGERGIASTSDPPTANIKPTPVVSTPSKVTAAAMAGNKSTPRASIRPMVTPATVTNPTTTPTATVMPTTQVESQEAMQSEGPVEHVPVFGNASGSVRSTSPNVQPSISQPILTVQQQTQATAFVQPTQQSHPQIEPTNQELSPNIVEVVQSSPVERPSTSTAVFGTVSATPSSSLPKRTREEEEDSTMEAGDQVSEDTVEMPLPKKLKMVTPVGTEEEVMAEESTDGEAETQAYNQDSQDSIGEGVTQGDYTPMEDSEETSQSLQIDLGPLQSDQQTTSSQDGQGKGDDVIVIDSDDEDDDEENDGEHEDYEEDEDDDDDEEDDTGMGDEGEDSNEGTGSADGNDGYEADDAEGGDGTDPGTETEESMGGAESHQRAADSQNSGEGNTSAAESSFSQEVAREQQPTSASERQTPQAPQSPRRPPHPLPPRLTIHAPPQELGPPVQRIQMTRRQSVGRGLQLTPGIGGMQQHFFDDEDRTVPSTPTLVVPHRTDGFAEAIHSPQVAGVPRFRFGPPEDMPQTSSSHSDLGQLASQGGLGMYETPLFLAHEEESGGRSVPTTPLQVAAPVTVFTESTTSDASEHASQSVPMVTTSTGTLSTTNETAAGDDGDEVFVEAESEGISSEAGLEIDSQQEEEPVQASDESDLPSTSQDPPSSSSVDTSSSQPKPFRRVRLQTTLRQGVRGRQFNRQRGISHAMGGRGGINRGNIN
T2 sequence (P16056 25-1379 limits assumed): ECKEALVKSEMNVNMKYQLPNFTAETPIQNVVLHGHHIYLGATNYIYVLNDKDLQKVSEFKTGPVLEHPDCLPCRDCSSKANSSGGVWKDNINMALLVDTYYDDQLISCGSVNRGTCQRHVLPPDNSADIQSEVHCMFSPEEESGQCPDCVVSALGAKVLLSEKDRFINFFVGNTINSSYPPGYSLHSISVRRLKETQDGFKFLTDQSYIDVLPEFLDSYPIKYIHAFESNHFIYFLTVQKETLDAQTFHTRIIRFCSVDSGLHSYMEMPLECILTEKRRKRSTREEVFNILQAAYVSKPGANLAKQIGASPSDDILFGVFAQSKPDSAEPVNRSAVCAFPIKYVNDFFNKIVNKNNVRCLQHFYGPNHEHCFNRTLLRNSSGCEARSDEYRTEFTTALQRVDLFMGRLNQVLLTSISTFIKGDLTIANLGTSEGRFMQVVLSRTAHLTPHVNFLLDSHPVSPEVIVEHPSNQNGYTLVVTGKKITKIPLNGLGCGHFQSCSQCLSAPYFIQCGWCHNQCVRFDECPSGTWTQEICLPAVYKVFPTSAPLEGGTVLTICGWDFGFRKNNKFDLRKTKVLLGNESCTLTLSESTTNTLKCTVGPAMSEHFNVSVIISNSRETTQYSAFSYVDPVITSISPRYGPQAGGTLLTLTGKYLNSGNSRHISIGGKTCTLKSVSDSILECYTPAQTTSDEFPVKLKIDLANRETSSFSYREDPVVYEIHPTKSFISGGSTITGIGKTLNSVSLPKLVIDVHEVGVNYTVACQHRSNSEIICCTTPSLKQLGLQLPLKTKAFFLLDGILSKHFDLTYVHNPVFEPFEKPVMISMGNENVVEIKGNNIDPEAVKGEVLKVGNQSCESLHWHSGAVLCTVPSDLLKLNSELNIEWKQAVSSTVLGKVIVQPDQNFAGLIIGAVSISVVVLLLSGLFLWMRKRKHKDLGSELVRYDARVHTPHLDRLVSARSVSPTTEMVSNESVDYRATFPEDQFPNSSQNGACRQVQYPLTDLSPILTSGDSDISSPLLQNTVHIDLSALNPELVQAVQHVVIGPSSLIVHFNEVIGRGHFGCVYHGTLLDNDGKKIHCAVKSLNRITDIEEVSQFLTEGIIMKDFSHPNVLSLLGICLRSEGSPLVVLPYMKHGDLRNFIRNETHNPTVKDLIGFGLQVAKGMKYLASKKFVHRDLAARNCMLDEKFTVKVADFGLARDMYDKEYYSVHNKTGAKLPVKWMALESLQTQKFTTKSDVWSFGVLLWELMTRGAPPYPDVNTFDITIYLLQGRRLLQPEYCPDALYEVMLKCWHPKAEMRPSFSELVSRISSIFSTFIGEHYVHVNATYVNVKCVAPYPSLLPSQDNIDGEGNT

C[C@@H](Sc1cc(-c2cnn(C3CCNCC3)c2)cnc1N)c1c(Cl)ccc(F)c1Cl
IC50 [1]: 7.7 nM
inhibition [2]: Active
inhibition [3]: Active
inhibition [4]: Active
IC50 [5]: > 1000 nM
inhibition in vivo at 100 mg/kg (NIH3T3): 45.5%
bioavailability [6]: 12.8%
IC50 (HCT-116): 14300 nM
IC50 [7]: 349 nM
inhibition [8]: Active
IC50 [9]: 446 nM
IC50 [10]: > 1000 nM
IC50 [11]: 336 nM
inhibition [12]: inactive
IC50 (NCI-H661): 16200 nM
Activity (BaF3): 69.6%
IC50 (SK-MEL-28): 9310 nM
inhibition [13]: Active
inhibition [14]: Dose-dependent effect
IC50 (SNU-5): 190 nM
inhibition [15]: Dose-dependent effect
inhibition [16]: Dose-dependent effect
half-life [17]: 5.7 h
Activity (MKN-45): 60.1%
Activity (Mus musculus): Non-toxic
inhibition [18]: Active
inhibition [19]: Dose-dependent effect
